In ChEMBL document CHEMBL3758088, “Synthesis and biological evaluation of enantiomerically pure glyceric acid derivatives as LpxC inhibitors” (Bioorg Med Chem, 2016):
≈ marks a conversion by molar mass, not a printed value.

Assays:
[1] = test system: Escherichia coli; assay: Antibacterial activity against Escherichia coli BL21(DE3) incubated overnight by agar disk diffusion clearance assay; type: functional
How it was run: (§1)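 Agar disc diffusion. 150 µL of an overnight LB culture (37 °C, 200 rpm) was spread on LB agar. 6 mm filter discs were loaded with 15 µL of 10 mM compound in DMSO, with DMSO and CHIR-090 discs as controls. Plates were incubated overnight at 37 °C and the diameter of the growth-inhibition zone was measured. Values are mean ± SD of three independent experiments.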

[2] = test system: Escherichia coli; assay: Antibacterial activity against Escherichia coli D22 incubated for 20 hrs by microdilution assay; type: functional; conditions: D22, 20 h
How it was run: (§2)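 Broth microdilution in LB medium with 5% DMSO. Overnight cultures (LB, 37 °C, 200 rpm) were diluted 1:100 in fresh LB. Compounds were added from a twofold DMSO dilution series (5.12 mM to 20 nM stock), giving 256 μM to 1 nM final. Plates were shaken 20 h at 37 °C, 200 rpm. MIC was the lowest concentration with no visible growth.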

[3] = test system: Escherichia coli; assay: Antibacterial activity against Escherichia coli D22 incubated overnight by agar disk diffusion clearance assay; type: functional; how it was run: as §1
[4] = test system: Escherichia coli; assay: Antibacterial activity against Escherichia coli BL21(DE3) incubated for 20 hrs by microdilution assay; type: functional; how it was run: as §2
[5] = biological target: UDP-3-O-acyl-N-acetylglucosamine deacetylase (Escherichia coli K-12, UniProt P0A725, C63A); assay: Inhibition of Escherichia coli LpxC C63A mutant using UDP-3-O-[(R)-3-hydroxymyristoyl]-N-acetylglucosamine substrate after 30 mins by fluorescence-bsed microplate assay
Sequence of UDP-3-O-acyl-N-acetylglucosamine deacetylase (P0A725 whole entry C63A): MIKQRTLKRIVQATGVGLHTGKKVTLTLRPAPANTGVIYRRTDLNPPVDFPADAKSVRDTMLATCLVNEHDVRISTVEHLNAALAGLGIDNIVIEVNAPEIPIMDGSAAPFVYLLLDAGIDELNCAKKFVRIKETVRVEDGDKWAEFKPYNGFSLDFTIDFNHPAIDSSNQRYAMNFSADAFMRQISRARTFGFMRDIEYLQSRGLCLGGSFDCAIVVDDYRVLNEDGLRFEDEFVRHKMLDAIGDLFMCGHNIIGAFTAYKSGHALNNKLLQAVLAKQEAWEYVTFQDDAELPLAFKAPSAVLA

Question: `O=C(NO)[C@H](CO)OCc1ccc(C#Cc2ccc(CN3CCOCC3)cc2)cc1` was tested. Which “diameter of the inhibition zone (DIZ)” value [1] did it give?
Answer: 15.7 mm

Question: What about the MIC [2] of the same compound?
Answer: 2 µM (≈ 0.821 µg/mL)

Question: What about the “diameter of the inhibition zone (DIZ)” value [3] of the same compound?
Answer: 25.8 mm

Question: What about the MIC [4] of the same compound?
Answer: 64 µM (≈ 26.3 µg/mL)

Question: And the IC50 [5]?
Answer: 2820 nM

Question: And the Ki [5]?
Answer: 390 nM

Question: For `O=C(NO)[C@H](CO)O[C@H](CO)c1ccc(C#Cc2ccc(CN3CCOCC3)cc2)cc1`, which MIC [2] is on record?
Answer: 4 µM (≈ 1.76 µg/mL)

Question: What about the MIC [4] of the same compound?
Answer: > 256 µM

Question: And the IC50 [5]?
Answer: 2600 nM

Question: And the Ki [5]?
Answer: 360 nM

Question: What does the source list for `O=C(CO[C@@H](CO)c1ccc(C#Cc2ccccc2)cc1)NO`?
Answer: MIC [2]: 32 µM (≈ 9.96 µg/mL); MIC [4]: 256 µM (≈ 79.7 µg/mL); IC50 [5]: 31600 nM; Ki [5]: 4400 nM

Question: What does the source list for `O=C(NO)[C@@H](CO)OCc1ccc(C#Cc2ccccc2)cc1`?
Answer: diameter of the inhibition zone (DIZ) [1]: 10.3 mm; MIC [2]: 8 µM (≈ 2.49 µg/mL); diameter of the inhibition zone (DIZ) [3]: 17 mm; MIC [4]: 256 µM (≈ 79.7 µg/mL); IC50 [5]: 1870 nM; Ki [5]: 260 nM

Question: What does the source list for `C[C@@H](O)[C@H](NC(=O)c1ccc(C#Cc2ccc(CN3CCOCC3)cc2)cc1)C(=O)NO`?
Answer: MIC [2]: 0.032 µM (≈ 0.014 µg/mL); MIC [4]: 1 µM (≈ 0.437 µg/mL)

Question: How did the MIC [2] turn out when `O=C(CO[C@@H](CO)c1ccc(C#Cc2ccc(CN3CCOCC3)cc2)cc1)NO` was run?
Answer: 4 µM (≈ 1.64 µg/mL)

Question: What about the MIC [4] of the same compound?
Answer: > 256 µM

Question: What about the IC50 [5] of the same compound?
Answer: 198000 nM

Question: What about the Ki [5] of the same compound?
Answer: 27300 nM

Question: Which results are given for `O=C(NO)[C@H](CO)OCc1ccc(C#Cc2ccccc2)cc1`?
Answer: diameter of the inhibition zone (DIZ) [1]: 11.7 mm; MIC [2]: 4 µM (≈ 1.25 µg/mL); diameter of the inhibition zone (DIZ) [3]: 20.7 mm; MIC [4]: 128 µM (≈ 39.9 µg/mL); IC50 [5]: 1960 nM; Ki [5]: 270 nM

Question: With `O=C(CO[C@H](CO)c1ccc(C#Cc2ccc(CN3CCOCC3)cc2)cc1)NO` as the compound, how does the MIC [2] read?
Answer: 0.5 µM (≈ 0.205 µg/mL)

Question: What about the MIC [4] of the same compound?
Answer: 64 µM (≈ 26.3 µg/mL)

Question: What about the IC50 [5] of the same compound?
Answer: 690 nM

Question: And the Ki [5]?
Answer: 95 nM

Question: For `O=C(CO[C@H](CO)c1ccc(C#Cc2ccccc2)cc1)NO`, which MIC [2] is on record?
Answer: 4 µM (≈ 1.25 µg/mL)

Question: And the MIC [4]?
Answer: 256 µM (≈ 79.7 µg/mL)

Question: What about the IC50 [5] of the same compound?
Answer: 480 nM

Question: And the Ki [5]?
Answer: 66 nM

Question: With `O=C(COCc1ccc(C#Cc2ccc(CN3CCOCC3)cc2)cc1)NO` as the compound, how does the MIC [2] read?
Answer: 1 µM (≈ 0.38 µg/mL)

Question: And the MIC [4]?
Answer: 64 µM (≈ 24.3 µg/mL)

Question: What about the IC50 [5] of the same compound?
Answer: 10500 nM

Question: And the Ki [5]?
Answer: 1450 nM

Question: Which “diameter of the inhibition zone (DIZ)” value [1] does the source give for `O=C(NO)[C@@H](CO)OCc1ccc(C#Cc2ccc(CN3CCOCC3)cc2)cc1` here?
Answer: 12.3 mm

Question: What about the MIC [2] of the same compound?
Answer: 4 µM (≈ 1.64 µg/mL)

Question: What about the “diameter of the inhibition zone (DIZ)” value [3] of the same compound?
Answer: 22 mm

Question: And the MIC [4]?
Answer: 128 µM (≈ 52.5 µg/mL)

Question: And the IC50 [5]?
Answer: 1660 nM

Question: And the Ki [5]?
Answer: 230 nM

Question: Which MIC [2] does the source give for `O=C(COCc1ccc(C#Cc2ccccc2)cc1)NO` here?
Answer: 4 µM (≈ 1.13 µg/mL)

Question: What about the MIC [4] of the same compound?
Answer: 128 µM (≈ 36 µg/mL)

Question: What about the IC50 [5] of the same compound?
Answer: > 200000 nM
